The source of these data is ChEMBL document CHEMBL2375332, “Novel quinolone substituted thiazolidin-4-ones as anti-inflammatory, anticancer agents: design, synthesis and biological screening” (Eur J Med Chem, 2013).

One data set deals with ACHN. The experiment in a line: Cytotoxicity against human ACHN cells […] by MTT assay. The format is functional, cell-based.
In data set [1] the test system is COLO 205. The experiment in a line: Cytotoxicity against human COLO205 cells […] by MTT assay. The format is functional, cell-based.
The subject of data set [2] is BT-549. The experiment in a line: Cytotoxicity against human BT549 cells after 24 hrs by MTT assay. To be noted: BT-549, 24 h. In kind it is functional, cell-based.
The subject of data set [3] is COLO 205. In words: Induction of apoptosis in human COLO205 cells assessed as zeiosis at IC50 after 48 hrs by Hoechst 33258 staining-based inverted microscopic analysis. The format is functional, cell-based. A digest of the protocol: (§1)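 COLO-205 cells seeded at 10⁵ cells/ml and grown to 70-80% confluency. Treated at IC₅₀ dose for 48 h. Fixed in 4% formaldehyde for 30 min at room temperature, stained with Hoechst 33258 for 15 min, washed three times with PBS. Imaged by inverted fluorescence microscope (excitation 340-380 nm, emission 465 nm) at 400x and scored for nuclear morphology.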

Data set [4] is described as follows: Antitumor activity against mouse EAC […] Swiss albino mouse assessed as change in body weight at 100 mg/kg, ip administered everyday from day 10 to day 14 measured on day 12 (reference value: 22.03 +/- 1.67%). To be noted: route intraperitoneal. In kind it is functional, Ehrlich.
Data set [5] deals with COLO 205. The experiment in a line: Inhibition of NF-kappaB in human COLO205 cells assessed as Bcl-2 down regulation at IC50 after 48 hrs by RT-PCR analysis. The format is cell-based. The procedure, abridged: (§2)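 About 4x10⁶ COLO-205 cells/well treated at IC₅₀ dose for 48 h. Total RNA extracted with TRI Reagent and quantified. Bcl-2 and Bax measured by RT-PCR against GAPDH (40 cycles: 94 °C, 55 °C, 72 °C). Products run on 1.5% agarose gel and quantified by band densitometry.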

In data set [6] the test system is Rattus norvegicus. The experiment in a line: Antiinflammatory activity in albino rat assessed as inhibition of carrageenan-induced paw edema at 100 mg/kg, po administered 1 hr prior to carrageenan-challenge measured after 3 hrs relative to control. In kind it is functional. The procedure, abridged: (§3)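 Charles Foster albino rats of either sex (150–200 g, pregnant females excluded), six per group, dosed orally; 1 h later 0.2 mL of 1% carrageenan in 0.9% NaCl injected into right hind paw subplantar tissue. Paw volume read by plethysmometer at injection and 3 h later. Control group received carrageenan only. % inhibition = 1–Dt/Dc×100. Mean ± S.D.; one-way ANOVA with Tukey's test.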

The subject of data set [7] is COLO 205. The experiment in a line: Induction of apoptosis in human COLO205 cells assessed as karyopyknosis at IC50 after 48 hrs by Hoechst 33258 staining-based inverted microscopic analysis. The format is functional, cell-based. A digest of the protocol:
as §1

For data set [8], the system named is COLO 205. The experiment in a line: Induction of apoptosis in human COLO205 cells assessed as nuclear fragmentation at IC50 after 48 hrs by Hoechst 33258 staining-based inverted microscopic analysis. The format is functional, cell-based. The procedure, abridged: as §1
Data set [9] can be described thus: Antitumor activity against mouse EAC […] Swiss albino mouse assessed as increase in life span at 100 mg/kg, ip relative to vehicle-treated control. In kind it is functional, Ehrlich. To be noted: route intraperitoneal. The procedure, abridged: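 Female Swiss albino mice (6–8 weeks), six per group, inoculated i.p. on day 0 with 1×10⁶ viable EAC cells from donor ascites. Drug suspended in 0.25% CMC, given i.p. at 0.1 ml/10 g on days 10–14. Survival was monitored twice daily for 44 days. ILS(%) = [(MST treated/MST control) − 1]×100, where MST is total days survived divided by the number of animals.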

Data set [10] deals with HeLa. The experiment in a line: Cytotoxicity against human HeLa cells at 100 ug/ml […] by MTT assay. In kind it is cell-based.
The test system of data set [11] is HeLa. The experiment in a line: Cytotoxicity against human HeLa cells after 24 hrs by MTT assay. The format is functional, cell-based.
Data set [12] deals with COLO 205. In words: Inhibition of NF-kappaB in human COLO205 cells assessed as Bax up-regulation at IC50 after 48 hrs by RT-PCR analysis. The format is cell-based. A digest of the protocol:
as §2

Data set [13] can be described thus: Antitumor activity against mouse EAC […] Swiss albino mouse assessed as change in body weight at 100 mg/kg, ip administered on day 10 measured on day 15 (reference value: 22.03 +/- 1.67%). The format is functional, Ehrlich. To be noted: route intraperitoneal.
The subject of data set [14] is COLO 205. In words: Induction of apoptosis in human COLO205 cells assessed as late apoptotic cells at IC50 after 48 hrs by acridine orange-ethidium bromide staining assay. The format is functional, cell-based. A digest of the protocol: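 COLO-205 cells seeded at 10⁵ cells/ml, grown 24 h, then treated at IC₅₀ dose for 48 h. Floating and trypsinized adherent cells pooled, spun at 129 g for 5 min and washed in PBS. Stained with 1:1 acridine orange/ethidium bromide and viewed by fluorescence microscopy at 400x (green viable, orange-red apoptotic).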

The subject of data set [15] is BT-549. In words: Cytotoxicity against human BT549 cells at 100 ug/ml […] by MTT assay. The format is cell-based.
Data set [16] relates to Rattus norvegicus. In words: Antiinflammatory activity in albino rat assessed as inhibition of carrageenan-induced paw edema at 10 mg/kg, po administered 1 hr prior to carrageenan-challenge measured after 3 hrs relative to control. The format is functional. The procedure, abridged: as §3

Converted amounts (≈) assume the structure as drawn. The source made the active and inactive calls. The rule behind the calls is not given here.

On to `O=c1[nH]cc(F)c(=O)[nH]1` [FLUOROURACIL], for which the values for the IC50 with ACHN and with COLO 205 [1] were 9.87 µg/mL (≈ 75.9 µM) and 4.56 µg/mL (≈ 35.1 µM), respectively.
For `Cc1cc(=O)[nH]c2cc(N3C(=O)CSC3c3cccs3)ccc12` (configuration not stated), the half-maximal inhibitory concentration (IC50) in the data set on ACHN came out at 44.7 µg/mL (≈ 131 µM); in the data set on BT-549 [2], 43 µg/mL (≈ 126 µM); in the data set on COLO 205 [1], 20.7 µg/mL (≈ 60.6 µM); in the data set on HeLa [11], 27.1 µg/mL (≈ 79 µM). The result with COLO 205 [3], in the data set with COLO 205 [7], with COLO 205 [8] and in the data set with COLO 205 [14] was Active. Besides, the Activity in [4] was determined as 6.66%; in [9] it was 77.09%; in the data set with HeLa [10], 83.762%; in data set [13], 3.86%; in the data set with BT-549 [15], 63.163%. Also, the inhibition result in the data set on COLO 205 [5] and in the data set with COLO 205 [12] was “Active” each time. The inhibition in vivo at 100 mg/kg with Rattus norvegicus [6] turned out to be 18.6%. The MST in data set [9] was determined as 32.16 days.
As to `Cc1cc(=O)[nH]c2cc(N3C(=O)CSC3c3ccccc3)ccc12` (configuration not stated), the half-inhibitory concentration (IC50) with ACHN was 78.9 µg/mL (≈ 234 µM); in the data set on BT-549 [2], 39.3 µg/mL (≈ 117 µM); in the data set on COLO 205 [1] it was 31.4 µg/mL (≈ 93.3 µM); with HeLa [11], 35.1 µg/mL (≈ 104 µM). Moreover, the result with COLO 205 [3], in the data set on COLO 205 [7], with COLO 205 [8] and in the data set on COLO 205 [14] was Active. Also, the Activity in [4] is listed as 10.65%; in data set [9], 60.57%; in the data set on HeLa [10] it was 74.85%; in data set [13], 5.93%; with BT-549 [15], 71.578%. Further, the inhibition entry with COLO 205 [5] and with COLO 205 [12] was “Active” each time. Moreover, the inhibition in vivo at 100 mg/kg in the data set with Rattus norvegicus [6] was 17.8%. For the same compound, in [9], the MST is 29.16 days.
With `Cc1cc(=O)[nH]c2cc(N3C(=O)CSC3c3ccc(O)cc3)ccc12` (configuration not stated), in the data set with Rattus norvegicus [6], the inhibition in vivo at 100 mg/kg stood at 22.9%. Further, the Activity with HeLa [10] was determined as 68.91%; in the data set with BT-549 [15] it was 42.143%.
Take `COc1ccc2c(c1)c(CC(=O)O)c(C)n2C(=O)c1ccc(Cl)cc1` [INDOMETHACIN]: in the data set on Rattus norvegicus [16], the inhibition in vivo at 10 mg/kg was 33.2%.
Regarding `Cc1cc(=O)[nH]c2cc(N3C(=O)CSC3c3ccc([N+](=O)[O-])cc3)ccc12` (configuration not stated), the inhibition in vivo at 100 mg/kg with Rattus norvegicus [6] was 25.2%. The Activity in the data set on HeLa [10] was found to be 54.851%; in the data set on BT-549 [15], 40.478%.
On the same counts, the results for `Cc1cc(=O)[nH]c2cc(N3C(=O)CSC3c3ccc(Br)cc3)ccc12` (configuration not stated) are 12.4%, 65.742% and 42.663%.
The like results for `Cc1cc(=O)[nH]c2cc(N3C(=O)CSC3c3ccccc3Cl)ccc12` (configuration not stated) were, in that order, 14.5%, 52.496% and 61.394%.
The like results for `Cc1cc(=O)[nH]c2cc(N3C(=O)CSC3c3ccccn3)ccc12` (configuration not stated) were, in that order, 7.5%, 20% and 18.028%.
In the case of `Cc1cc(=O)[nH]c2cc(N3C(=O)CSC3c3ccc(Cl)cc3)ccc12` (configuration not stated), the inhibition in vivo at 100 mg/kg with Rattus norvegicus [6] came out at 13%. Moreover, the figures for the Activity in the data set with HeLa [10] and in the data set with BT-549 [15] were 20.198% and 46.201%, respectively.
On the same counts, the results for `Cc1cc(=O)[nH]c2cc(N3C(=O)CSC3c3ccncc3)ccc12` (configuration not stated) are 7.62%, 20.343% and 22.176%.
On the same counts, the results for `Cc1ccc(C2SCC(=O)N2c2ccc3c(C)cc(=O)[nH]c3c2)o1` (configuration not stated) are 10.1%, 27.453% and 31.114%.
Consider `Cc1cc(=O)[nH]c2cc(N3C(=O)CSC3N3CCOCC3)ccc12` (configuration not stated), for which the inhibition in vivo at 100 mg/kg with Rattus norvegicus [6] was found to be 1.75%. The figures for the Activity with HeLa [10] and in the data set on BT-549 [15] were 23.662% and 25.274%, respectively.
The like results for `Cc1cc(=O)[nH]c2cc(N3C(=O)CSC3c3ccccc3F)ccc12` (configuration not stated) were, in that order, 20.4%, 59.6% and 40.062%.
